From PubChem BioAssay
A selection: hits, their analogues and other compounds. The true share with any hit is near 3.9%.
ANO1 activ – mouse TMEM16A channel activation, primary screen; HEK293 TMEM16A/YFP-H148Q/I152L, iodide quench fluorescence; hits give low values; B-score at 10 µM; 340,000 tested, 0.3% active; AID 623877;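 active = fluorescence-ratio B-score plate-corrected deviation score at least 3 library SD below zero, with starting fluorescence score within 5 deviations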;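 note: channel opened by trigger with iodide after compound preincubation; score built on the fluorescence ratio of max minus min over baseline; more negative score means more quench and so TMEM16A activation or potentiation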
CRFBP-R2 block – CRF-BP/CRF-R2 complex antagonism; HEK293 CRF-R2/CRF-BP, CRF-induced calcium fluorescence; inhibition, % at 11.8 µM; 350,000 tested, 0.59% active;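 active = inhibition of the ligand-induced calcium signal above about 50% at the single tested concentration, limit read from the data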
TAAR1 agonist – agonists of human TAAR1; 360,000 tested, 0.99% active; Q96RJ0; AID 624467; activation, % at 3 µM; CHO RD-HGA16 TAAR1, Fluo-8 calcium fluorescence; vehicle wells 0%, saturating PEA agonist 100%;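 active = activation above the mean activation of all test compounds in the run plus 3 SD, cut at about 38% in these data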
Target sequence (Q96RJ0 whole entry, looked up): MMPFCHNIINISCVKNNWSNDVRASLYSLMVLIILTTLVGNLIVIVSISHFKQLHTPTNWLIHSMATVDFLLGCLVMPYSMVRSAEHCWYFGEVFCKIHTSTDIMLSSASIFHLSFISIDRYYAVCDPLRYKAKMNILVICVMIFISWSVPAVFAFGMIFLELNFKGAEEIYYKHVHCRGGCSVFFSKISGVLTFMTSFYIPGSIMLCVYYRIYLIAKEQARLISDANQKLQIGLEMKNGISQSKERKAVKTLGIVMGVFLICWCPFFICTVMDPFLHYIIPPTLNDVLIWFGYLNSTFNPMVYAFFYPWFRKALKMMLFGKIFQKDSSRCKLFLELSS
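Signal – calcium-sensitive Fluo-8 signal, excitation 470-495, emission 515-575 nm · System – RD-HGA16 (CHO) cells co-expressing Gα16 and hTAAR1 · Incubation – 17-24 h seeding, 75 min 37 °C dye, 30 min RT · Compound dosing – 3 µM single concentration · Repeats – no replicates (n 1)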
ANO1 block – inhibitors of mouse TMEM16A calcium-activated chloride channel | normalized B-score (activity score, 25-100; higher = stronger inhibition) at 10 µM | HEK293 TMEM16A/YFP iodide influx fluorescence, ionomycin | 310,000 tested, 1.2% active | Q8BHY3 | AID 588511;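 active = ratio plate-corrected score three or more library SD toward inhibition, starting fluorescence score within five deviations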;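 note: score derived from kinetic fluorescence span divided by baseline fluorescence per well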
TAAR1 antagonist – human TAAR1 antagonism; AID 624466; CHO RD-HGA16 TAAR1, Fluo-8 calcium fluorescence, antagonist; inhibition, % at 3 µM; 360,000 tested, 1.5% active; Q96RJ0;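 active = inhibition above a per-plate cutoff, the mean inhibition of test compounds on that plate plus 3 SD, cut at about 49% in these data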;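 note: 0% = DMSO plus EC80 beta-PEA response and 100% = DMSO alone without agonist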
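Test system – hTAAR1-expressing CHO RD-HGA16 cells, Gα16-coupled · Also added – β-PEA at EC80 concentration, post-compound challenge · Compound – 3 µM, single point · Incubation – dye loading 75 min at 37 °C, then 30 min room temperature · Measured by – Fluo-8 intracellular calcium dye fluorescence, real-time kinetic reads · Benchmarks – vehicle and agonist controls · Replicates – singlicate, one well per test compound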
CRFBP-R2 agonist – agonists of human CRF-binding protein/CRF-R2 receptor complex; AID 588473; HEK293 CRF-R2/CRF-BP, calcium dye fluorescence (FLIPR); percent of saturating CRF peptide response; 350,000 tested, 0.46% active; activation, % at 13.2 µM;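 active = activation of at least 50%, plus an integration ratio under a set limit after plate pattern correction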;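 note: plate controls were neutral control wells without compound for no effect and CRF at EC100 for full effect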
TAAR1 ag conf – human TAAR1 agonism, confirmed | shares compounds with TAAR1 agonist | CHO RD-HGA16 TAAR1, Fluo-8 calcium fluorescence; scaled: DMSO 0%, maximal phenethylamine 100% | activation, % at 3 µM | 2,400 tested, 82% active;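 active = activation above a cutoff set at the run's mean compound activation plus 3 SD, cut at about 39% in these data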
Ga16 ag counter – nonselective agonist in parental cells, TAAR1 agonist counter-screen | shares compounds with TAAR1 agonist | 2,400 tested, 50% active | CHO-Ga16 parental, Fluo-8 calcium fluorescence; normalized to maximal ATP response, DMSO zero | activation, % at 3 µM | AID 651787;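 active = activation above the run cutoff, the mean activation over all tested wells plus 3 SD, cut at about 12% in these data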;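 note: 0% = DMSO wells and 100% = maximal ATP response on the peak over basal ratio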
TAAR1 desens – human TAAR1 agonist that also desensitizes the receptor | shares compounds with TAAR1 agonist | CHO RD-HGA16 hTAAR1, Fluo-8 calcium, beta-PEA response inhibition | inhibition, % at 3 µM | 2,400 tested, 46% active | AID 651951;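 active = inhibition above the run cutoff, the mean inhibition of all test compounds plus 3 SD, cut at about 49% in these data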;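 note: beta-PEA stimulus applied at its EC80; loss of beta-PEA calcium signal after compound pretreatment read as receptor desensitization; 0% = DMSO with beta-PEA at EC80 and 100% = DMSO alone without agonist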
Ga16 antag count – nonselective Ga16 antagonism, counter-screen | shares compounds with TAAR1 agonist | CHO-Ga16 ATP-induced calcium, Fluo-8 fluorescence | inhibition, % at 3 µM | 2,400 tested, 39% active;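 active = inhibition above the plate's mean compound inhibition plus 3 SD, computed per plate, cut at about 22% in these data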;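 note: 0% = EC80 ATP with DMSO and 100% = DMSO wells without ATP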
Active calls of the source: *; i = inactive; nt = not tested or not shown.

SMILES | ANO1 activ | CRFBP-R2 block | TAAR1 agonist | ANO1 block | TAAR1 antagonist | CRFBP-R2 agonist | TAAR1 ag conf | Ga16 ag counter | TAAR1 desens | Ga16 antag count
CCOc1cc2c3c(c1)C(C)=CC(C)(C)N3C(=O)C2=O | i | -3 | -2 | i | -18 | -5 | nt | nt | nt | nt
Cn1c(N/N=C/c2cccs2)cc(=O)n(C)c1=O | i | 30 | 45* | i | -1 | 0 | 62* | 2 | 14 | 6
CCOC(=O)c1csc(NC(=O)CSc2nnnn2-c2ccc(OC)cc2)n1 | i | -44 | 53* | i | -4 | 21 | 30 | 16* | 10 | 8
Cc1cc(-c2csc(N)n2)c(C)n1CCc1ccccc1 | i | -3 | 78* | i | 37 | 7 | 102* | 11 | 89* | -3
Cc1cc(C)nc(N2CCCC(C(=O)NCCc3ccccc3F)C2)n1 (stereo unspecified) | i | 3 | 45* | i | 8 | 0 | 76* | 2 | 38 | 11
O=Cc1ccc(-n2cccn2)cc1 | i | 6 | 323* | i | 65* | -2 | 0 | 3 | 3 | 4
CC1CCN(S(=O)(=O)c2ccc3c(c2)N(CC(=O)NCCCN2CCCC(C)C2)C(=O)CS3)CC1 (stereo unspecified) | i | -8 | 3 | i | -11 | -1 | nt | nt | nt | nt
Cc1cc(C2=NNC(=NCCc3ccccc3)SC2)c(C)n1-c1c(C)n(C)n(-c2ccccc2)c1=O | i | 2 | 70* | i | 21 | 0 | 93* | 2 | 62* | 2
Cc1nc2ccccc2c(=O)n1/N=C/c1ccccc1F | i | 1 | 0 | i | -21 | -8 | nt | nt | nt | nt
Cc1ccc(-n2sc3ccccc3c2=O)cc1S(=O)(=O)N1CCCCC1 | i | -24 | 70* | i | 16 | 11 | 17 | 14* | 17 | 16
O=C(COc1ccc(S(=O)(=O)Nc2ccc(Cl)cc2)cc1)N1CCOCC1 | i | -34 | 57* | i | 30 | 16 | 56* | 31* | 15 | 16
Cc1ccsc1-c1nc(CN2C[C@@H](C)O[C@@H](C)C2)c(C)o1 | i | -2 | 2 | i | -18 | 0 | nt | nt | nt | nt
N/C(Cc1cccc2ccccc12)=N\OC(=O)c1ccc2c(c1)OCO2 | i | 6 | 74* | i | 49* | -3 | 16 | 1 | 7 | 10
COc1ccccc1CNC(=O)COc1cccc(-n2cnnn2)c1 | i | 13 | 1 | i | 0 | -1 | nt | nt | nt | nt
CCc1c(C)sc(NC(=O)c2cc(-c3ccc(OC)c(OC)c3)on2)c1C#N | i | -26 | 8 | i | -1 | 13 | nt | nt | nt | nt
N#C/C(=C\Nc1ccc2c(c1)OCCO2)C(=O)NCc1ccco1 | i | 6 | -2 | i | 0 | -2 | nt | nt | nt | nt
O=C(/C=C/c1ccc(Br)cc1)NC(=S)NNC(=O)c1ccco1 | i | -9 | 70* | i | 61* | 9 | 79* | 45* | 66* | 46*
C=CCC[C@@H](Cc1ccc(F)cc1)C(=O)OC[C@H](C)NC(=O)[C@@H](CC=C)CC(=O)N(CCO)Cc1ccccc1 | nt | 12 | 1 | nt | -2 | -7 | nt | nt | nt | nt
CCOC(=O)c1cn(Cc2cccc(Cl)c2)c2cc(C)nn2c1=O | i | -13 | 5 | i | -2 | -1 | nt | nt | nt | nt
CC(=O)c1cccc(NC(=O)NCCc2c[nH]c3ccccc23)c1 | i | -12 | 8 | i | 26 | -1 | nt | nt | nt | nt
Oc1c(C(c2ccccc2)N2CCc3ccccc3C2)sc2ncnn12 (stereo unspecified) | i | 1 | 65* | i | -13 | 0 | 61* | 0 | 26 | 12
CC(NCc1ccc(-c2ccccc2)cc1)C(O)c1ccccc1 (stereo unspecified) | i | -50 | 27 | i | 31 | 0 | nt | nt | nt | nt
O=C(N[C@H](C(=O)N1CCC[C@H]1C(=O)NCCc1ccccc1Cl)c1ccccc1)C1CC1 | nt | nt | 37 | nt | 12 | nt | nt | nt | nt | nt
CC1(C(=O)Nc2cccc3ncccc23)CCN1C(=O)CCc1ccccc1 (stereo unspecified) | nt | nt | 2 | nt | 10 | nt | nt | nt | nt | nt
Cc1ccccc1Nc1nc(N)nc(COC(=O)c2cccc(S(=O)(=O)N(C)C)c2)n1 | i | -21 | 13 | i | 7 | -1 | nt | nt | nt | nt
SMILES | ANO1 activ | CRFBP-R2 block | TAAR1 agonist | ANO1 block | TAAR1 antagonist | CRFBP-R2 agonist | TAAR1 ag conf | Ga16 ag counter | TAAR1 desens | Ga16 antag count
COc1ccc(CC(=O)O/N=C(\N)Cc2cccc3ccccc23)cc1OC | i | 21 | 42* | i | 25 | 1 | 65* | 2 | 45 | 19
O=C(Nc1ccc(Cn2ccnc2)cc1)c1cccc(C(F)(F)F)c1 | i | 11 | 42* | i | 31 | -1 | 57* | 0 | 36 | 10
CSCC[C@H](NC(=O)COc1ccc(Cl)cc1)C(=O)N1CCC2(CC1)NCCc1[nH]cnc12 | i | 8 | 52* | i | 3 | -1 | 1 | 0 | -4 | -5
COc1ccc(CNS(=O)(=O)NCc2ccc(C)cc2)cc1OC | i | 24 | 4 | i | 4 | 0 | nt | nt | nt | nt
COc1ccc(NC(=O)c2cc(-c3ccccc3)nc3c2cnn3C(C)C)c(OC)c1 | i | 2 | 0 | nt | 10 | -2 | nt | nt | nt | nt
COc1ccccc1NC(=O)/C(C#N)=C/c1ccncc1 | i | 11 | 3 | i | -26 | -2 | nt | nt | nt | nt
O=c1c2ccccc2sn1-c1ccccc1 | i | 8 | 55* | i | 50* | 9 | 38* | 27* | 29 | 32*
CN(C)C=Nc1c(Br)cc(Br)c2nonc12 | i | -66 | 87* | i | 78* | 109* | 48* | 73* | 56* | 66*
CCCCCCn1c(=O)[nH]c2nc3cc(N)ccc3nc2c1=O | nt | -308 | 118* | i | 57* | 275* | 95* | 96* | 68* | 67*
